A short description of series [1]: Cytotoxicity against mouse V-Src -transformed NIH/3T3 cells at 1 uM by trypan blue exclusion with phase contrast microscopy. The series is classed as cell-based. Particulars: nih3t3, 1 µM.
The nature of series [2]: Cytotoxicity against mouse V-Src -transformed NIH/3T3 cells at 2.5 uM by trypan blue exclusion with phase contrast microscopy. The series is classed as cell-based. Particulars: nih3t3, 2.5 µM.
Series [3] is described as follows: Cytotoxicity against mouse NIH/3T3 cells at 2.5 uM by trypan blue exclusion with phase contrast microscopy. Conditions: nih3t3, 2.5 µM. The series is classed as cell-based.
In series [4] the target is Stalled ribosome sensor GCN1 (Homo sapiens) (UniProt Q92616). The experiment in a line: Decrease in GCN1 expression in human U251MG cells at 5 uM for 1 hr by mass spectrometry relative to control. Conditions: U-251. The series is classed as functional, cell-based. The procedure, abridged:
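U251MG cells treated 1 h with 5 μM compound; whole-cell lysates analyzed by global proteomics mass spectrometry; protein levels expressed relative to DMSO-treated cells.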

Series [5] concerns the target Signal transducer and activator of transcription 3 (Mus musculus) (UniProt P42227). The experiment in a line: Inhibition of Stat3 dimer DNA binding activity in mouse NIH3T3/vSrc nuclear extract at 10 uM preincubated for 30 mins followed by addition of radiolabeled probe hSIE for 30 mins by EMSA in presence of 50 uM Cys. A general note: In EMSA bound probe runs differently from free probe, usually more slowly.

Series [6] has as its target T1, Signal transducer and activator of transcription 3 (Homo sapiens, UniProt P40763). The experiment in a line: Inhibition of Stat3 activity in human U251MG cells assessed as decrease in c-Myc expression at 5 uM after 24 hrs by immunoblot analysis. It counts as cell-based. Particulars: U-251. The procedure, abridged: (§1)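 U251MG cells treated with 5 μM compound for 0–24 h. Whole-cell lysates immunoblotted for pStat3, Stat3, c-Myc, Bcl-2, Bcl-xL, Mcl-1, GAPDH. Control was 0.025% DMSO.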
(In general: In western blotting, separated proteins are transferred to a membrane and probed.)

For series [7], the target named is T1, Signal transducer and activator of transcription 3. The experiment in a line: Inhibition of Stat3 activity in human U251MG cells assessed as decrease in Bcl-2 expression at 5 uM after 24 hrs by immunoblot analysis. It counts as cell-based. Conditions: U-251. The procedure, abridged: as §1
Series [8] has the same target. The experiment in a line: Inhibition of Stat3 activity in human U251MG cells assessed as decrease in Bcl-xl expression at 5 uM after 24 hrs by immunoblot analysis. Conditions: U-251. It counts as cell-based. The procedure, abridged: as §1
For series [9], the target named is Tyrosine-protein kinase JAK2 (Homo sapiens) (UniProt O60674). The experiment in a line: Modulation of Jak2 phosphorylation in human U251MG cells at 5 uM after 0.5 to 24 hrs by immunoblot analysis. The series is classed as cell-based. Particulars: U-251. The procedure, abridged: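 U251MG glioma cells (RPMI or DMEM, 10% FBS, 1% nonessential amino acids) treated with 5 μM compound for 0–24 h; 0.025% DMSO control. Whole-cell lysates of equal total protein immunoblotted for pErk1/2, Erk1/2, pJAK2 and JAK2 with β-actin or GAPDH loading controls. Representative of 2–4 independent determinations.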

For series [10], the target named is T1, Signal transducer and activator of transcription 3. The experiment in a line: Inhibition of Stat3 phosphorylation in human U251MG cells transfected with Stat3 flag-tagged N-terminal domain at 5 uM after 1.5 hrs by immunoblot analysis. It counts as cell-based. Conditions: U-251. An outline of the steps:
(§2)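 U251MG cells transiently transfected with 7.5–21 μg FLAG-Stat3 NTD, CCD, DBD or CTD plasmid, or pcDNA3 mock. Re-seeded 24 h later; after another 18 h, treated with or without 5 μM compound for 1.5 h. Whole-cell lysates immunoblotted for FLAG, pY705Stat3, Stat3, GAPDH. 0.025% DMSO control. Representative of 2 independent determinations.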

Series [11] has the same target. The experiment in a line: Inhibition of Stat3 phosphorylation in human U251MG cells transfected with Stat3 flag-tagged coliled coil domain at 5 uM after 1.5 hrs by immunoblot analysis. The series is classed as cell-based. Conditions: U-251. The procedure, abridged: as §2
Series [12] has the same target. The experiment in a line: Inhibition of Stat3 phosphorylation in human U251MG cells transfected with Stat3 flag-tagged C-terminal domain at 5 uM after 1.5 hrs by immunoblot analysis. The series is classed as cell-based. Conditions: U-251. An outline of the steps: as §2

Experimental findings from ChEMBL document CHEMBL3627612, “Hirsutinolide Series Inhibit Stat3 Activity, Alter GCN1, MAP1B, Hsp105, G6PD, Vimentin, TrxR1, and Importin α-2 Expression, and Induce Antitumor Effects against Human Glioma” (J Med Chem, 2015) are described below.

Active and inactive are the calls of the source. The rule behind the calls is not given here.

T1 sequence (P40763 whole entry): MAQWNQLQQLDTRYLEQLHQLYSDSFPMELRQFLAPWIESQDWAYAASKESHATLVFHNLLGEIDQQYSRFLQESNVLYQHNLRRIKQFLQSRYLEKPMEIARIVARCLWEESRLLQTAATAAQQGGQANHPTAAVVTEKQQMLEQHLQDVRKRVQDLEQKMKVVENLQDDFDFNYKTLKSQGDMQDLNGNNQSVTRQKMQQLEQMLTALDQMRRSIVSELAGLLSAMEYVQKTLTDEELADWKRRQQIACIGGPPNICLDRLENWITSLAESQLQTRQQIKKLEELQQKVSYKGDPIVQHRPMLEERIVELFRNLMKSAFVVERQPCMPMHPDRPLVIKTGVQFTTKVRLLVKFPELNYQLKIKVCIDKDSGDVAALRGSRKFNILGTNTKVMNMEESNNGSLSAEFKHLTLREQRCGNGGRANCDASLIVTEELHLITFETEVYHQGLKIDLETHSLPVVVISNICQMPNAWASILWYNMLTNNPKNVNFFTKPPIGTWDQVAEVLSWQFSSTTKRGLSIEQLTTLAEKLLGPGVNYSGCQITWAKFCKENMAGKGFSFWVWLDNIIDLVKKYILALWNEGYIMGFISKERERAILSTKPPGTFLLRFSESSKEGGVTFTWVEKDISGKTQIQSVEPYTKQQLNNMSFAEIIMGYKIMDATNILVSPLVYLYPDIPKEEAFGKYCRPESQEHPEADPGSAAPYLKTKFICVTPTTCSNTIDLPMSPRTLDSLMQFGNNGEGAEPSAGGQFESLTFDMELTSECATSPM
Chain of Stalled ribosome sensor GCN1 (Homo sapiens) (Q92616 whole entry): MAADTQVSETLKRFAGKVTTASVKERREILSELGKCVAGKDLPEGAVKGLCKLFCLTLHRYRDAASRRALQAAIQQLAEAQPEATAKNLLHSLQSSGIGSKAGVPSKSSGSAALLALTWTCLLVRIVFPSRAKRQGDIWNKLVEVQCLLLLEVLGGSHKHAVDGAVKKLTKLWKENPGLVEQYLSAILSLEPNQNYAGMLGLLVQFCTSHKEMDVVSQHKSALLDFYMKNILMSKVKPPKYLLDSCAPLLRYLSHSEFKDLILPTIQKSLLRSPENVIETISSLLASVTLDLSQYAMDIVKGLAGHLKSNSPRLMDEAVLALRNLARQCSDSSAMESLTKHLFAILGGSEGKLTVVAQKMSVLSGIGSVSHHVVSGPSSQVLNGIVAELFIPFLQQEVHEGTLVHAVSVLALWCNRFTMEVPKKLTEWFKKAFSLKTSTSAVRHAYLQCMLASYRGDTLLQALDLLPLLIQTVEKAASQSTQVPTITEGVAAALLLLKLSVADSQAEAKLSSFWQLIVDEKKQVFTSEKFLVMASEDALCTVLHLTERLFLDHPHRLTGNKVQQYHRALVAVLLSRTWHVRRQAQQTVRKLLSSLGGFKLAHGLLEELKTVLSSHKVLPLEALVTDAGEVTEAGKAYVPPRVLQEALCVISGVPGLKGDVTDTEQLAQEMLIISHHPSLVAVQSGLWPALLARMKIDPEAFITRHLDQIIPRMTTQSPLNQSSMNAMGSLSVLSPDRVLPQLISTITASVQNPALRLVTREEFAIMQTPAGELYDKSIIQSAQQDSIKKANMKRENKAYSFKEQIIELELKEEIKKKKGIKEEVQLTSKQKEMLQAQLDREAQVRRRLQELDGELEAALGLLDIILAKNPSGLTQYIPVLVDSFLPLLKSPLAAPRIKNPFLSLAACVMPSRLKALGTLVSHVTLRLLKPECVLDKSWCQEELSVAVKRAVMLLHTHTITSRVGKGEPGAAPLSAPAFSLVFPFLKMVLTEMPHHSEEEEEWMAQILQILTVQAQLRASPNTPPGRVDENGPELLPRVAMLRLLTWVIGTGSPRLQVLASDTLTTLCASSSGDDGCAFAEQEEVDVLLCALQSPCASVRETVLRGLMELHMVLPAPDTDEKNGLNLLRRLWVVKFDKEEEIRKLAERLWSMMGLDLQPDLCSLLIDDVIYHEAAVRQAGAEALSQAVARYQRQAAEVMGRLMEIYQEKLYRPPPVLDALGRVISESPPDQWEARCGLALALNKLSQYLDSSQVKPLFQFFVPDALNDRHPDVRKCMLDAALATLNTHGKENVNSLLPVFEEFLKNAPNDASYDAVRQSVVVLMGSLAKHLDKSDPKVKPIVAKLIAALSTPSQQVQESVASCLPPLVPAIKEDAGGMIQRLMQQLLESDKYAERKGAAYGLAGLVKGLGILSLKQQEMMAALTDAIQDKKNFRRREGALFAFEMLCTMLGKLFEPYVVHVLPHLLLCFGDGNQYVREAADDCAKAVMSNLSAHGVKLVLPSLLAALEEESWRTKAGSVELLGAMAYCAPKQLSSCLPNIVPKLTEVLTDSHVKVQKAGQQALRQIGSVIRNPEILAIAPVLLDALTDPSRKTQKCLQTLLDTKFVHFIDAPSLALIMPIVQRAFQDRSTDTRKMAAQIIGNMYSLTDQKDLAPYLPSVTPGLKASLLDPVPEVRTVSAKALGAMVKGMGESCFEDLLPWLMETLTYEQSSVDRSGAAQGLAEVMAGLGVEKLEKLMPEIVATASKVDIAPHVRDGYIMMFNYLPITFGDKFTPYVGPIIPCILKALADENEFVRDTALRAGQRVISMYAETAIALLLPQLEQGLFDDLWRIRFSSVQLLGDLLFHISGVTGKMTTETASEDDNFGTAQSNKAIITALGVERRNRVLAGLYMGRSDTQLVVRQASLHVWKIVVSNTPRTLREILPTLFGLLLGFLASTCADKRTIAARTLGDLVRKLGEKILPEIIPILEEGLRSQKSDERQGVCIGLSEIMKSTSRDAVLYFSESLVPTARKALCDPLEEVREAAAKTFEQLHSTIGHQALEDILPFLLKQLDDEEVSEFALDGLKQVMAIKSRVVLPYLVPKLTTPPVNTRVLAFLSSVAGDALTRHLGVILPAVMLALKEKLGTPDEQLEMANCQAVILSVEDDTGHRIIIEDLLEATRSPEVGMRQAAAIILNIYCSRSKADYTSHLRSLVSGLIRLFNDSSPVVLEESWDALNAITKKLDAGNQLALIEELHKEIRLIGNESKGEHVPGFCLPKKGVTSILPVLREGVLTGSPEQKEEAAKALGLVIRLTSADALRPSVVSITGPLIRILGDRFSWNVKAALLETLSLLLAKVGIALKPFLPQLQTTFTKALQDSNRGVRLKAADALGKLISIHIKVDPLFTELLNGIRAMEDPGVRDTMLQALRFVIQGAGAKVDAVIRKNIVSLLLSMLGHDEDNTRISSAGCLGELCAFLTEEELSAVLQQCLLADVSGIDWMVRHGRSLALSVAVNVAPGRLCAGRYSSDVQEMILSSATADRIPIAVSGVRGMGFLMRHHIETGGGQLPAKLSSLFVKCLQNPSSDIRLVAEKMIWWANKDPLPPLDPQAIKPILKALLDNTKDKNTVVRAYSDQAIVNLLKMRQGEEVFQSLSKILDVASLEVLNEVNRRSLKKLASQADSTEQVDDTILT
Chain of Tyrosine-protein kinase JAK2 (Homo sapiens) (O60674 whole entry): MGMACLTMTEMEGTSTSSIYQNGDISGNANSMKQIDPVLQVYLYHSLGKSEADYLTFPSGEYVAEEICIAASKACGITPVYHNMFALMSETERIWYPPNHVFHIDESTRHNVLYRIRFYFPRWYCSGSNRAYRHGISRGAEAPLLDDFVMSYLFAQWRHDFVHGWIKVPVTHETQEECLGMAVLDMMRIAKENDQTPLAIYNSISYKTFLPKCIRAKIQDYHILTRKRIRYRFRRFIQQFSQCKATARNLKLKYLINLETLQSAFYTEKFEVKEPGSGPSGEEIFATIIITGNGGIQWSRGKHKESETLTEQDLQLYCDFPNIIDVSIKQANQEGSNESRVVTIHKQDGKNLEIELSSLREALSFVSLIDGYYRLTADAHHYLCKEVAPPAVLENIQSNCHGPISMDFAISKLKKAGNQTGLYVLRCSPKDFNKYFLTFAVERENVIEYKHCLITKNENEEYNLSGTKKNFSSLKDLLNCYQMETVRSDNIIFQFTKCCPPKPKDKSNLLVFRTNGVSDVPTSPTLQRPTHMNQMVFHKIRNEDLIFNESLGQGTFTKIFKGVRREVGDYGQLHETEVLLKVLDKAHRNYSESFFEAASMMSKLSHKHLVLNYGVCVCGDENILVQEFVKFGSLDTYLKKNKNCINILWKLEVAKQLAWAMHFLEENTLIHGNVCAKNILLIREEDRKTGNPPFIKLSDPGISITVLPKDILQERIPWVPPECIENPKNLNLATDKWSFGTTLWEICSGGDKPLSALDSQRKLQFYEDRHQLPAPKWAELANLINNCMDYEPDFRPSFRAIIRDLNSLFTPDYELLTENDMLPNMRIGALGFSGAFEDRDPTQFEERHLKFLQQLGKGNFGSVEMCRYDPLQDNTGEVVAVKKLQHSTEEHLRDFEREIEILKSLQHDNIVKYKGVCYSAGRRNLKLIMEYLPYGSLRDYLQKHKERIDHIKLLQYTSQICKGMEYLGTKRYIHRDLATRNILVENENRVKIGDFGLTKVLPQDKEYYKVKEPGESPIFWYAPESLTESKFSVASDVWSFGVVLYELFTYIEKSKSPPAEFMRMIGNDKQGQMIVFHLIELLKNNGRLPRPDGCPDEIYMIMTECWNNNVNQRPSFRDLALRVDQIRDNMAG
Chain of Signal transducer and activator of transcription 3 (Mus musculus) (P42227 whole entry): as the sequence (P40763 whole entry) above, with E760D counted along it

Consider `C/C=C(\C)C(=O)OCC1=C2/C(=C\[C@@]3(C)CC[C@](O)(O3)[C@H](C)C[C@@H]2O)OC1=O`, for which the Activity entry in series [1] is reported as “Toxic”; in [2] it was “Toxic”; in series [3] it was “Non-toxic”. The fold change (FC) in [4] came out at 0.555. Also, the inhibition result in [5] was “Active”.
On to `C/C=C(\C)C(=O)O[C@H]1C[C@@H](C)[C@]2(O)CC[C@](C)(/C=C3/OC(=O)C(COC(C)=O)=C31)O2`, for which the inhibition entry in [6], in series [7], in [8], in series [10], in series [11] and in series [12] was “Active” throughout. Also, in series [9], the outcome was Active.
